Test results from ChEMBL document CHEMBL1129500, “Substituted 2,5'-Bi-1H-benzimidazoles: topoisomerase I inhibition and cytotoxicity” (J Med Chem, 1996).

Assays:
[1] = system: DNA topoisomerase 1 (Bos taurus); assay: Effective concentration against Topoisomerase-I (purified from calf thymus gland) mediated DNA cleavage relative to Hoechst 33342
RPMI 8402 = assay: Cytotoxicity against human lymphoblast cell line RPMI 8402; assay type: functional, cell-based
Method in brief: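 RPMI 8402 human lymphoblasts grown in suspension at 37 °C, 5% CO2, in RPMI with 10% heat-inactivated FBS, 2 mM L-glutamine, penicillin and streptomycin. Seeded at 2000 cells/well and exposed to drug continuously for 4 days. Viability read by MTT tetrazolium microtiter assay, giving IC50. Highest dose tested 25 µM.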

## N#Cc1ccc2[nH]c(-c3ccc4[nH]c(-c5ccc6ccccc6c5)nc4c3)nc2c1
[1]
  REC: 10
RPMI 8402
  IC50: 130 nM

## Cc1ccc(-c2nc3cc(-c4nc5cc(C(N)=O)ccc5[nH]4)ccc3[nH]2)cc1
[1]
  REC: 10
RPMI 8402
  IC50: > 25000 nM

## CN1CCN(c2ccc3[nH]c(-c4ccc5[nH]c(-c6cccc7ccccc67)nc5c4)nc3c2)CC1
[1]
  REC: 20
RPMI 8402
  IC50: 330 nM

## NC(=O)c1ccc2[nH]c(-c3ccc4[nH]c(-c5ccccc5)nc4c3)nc2c1
[1]
  REC: 10
RPMI 8402
  IC50: > 25000 nM

## Cc1ccc(-c2nc3cc(-c4nc5cc(N6CCN(C)CC6)ccc5[nH]4)ccc3[nH]2)cc1
[1]
  REC: 1
RPMI 8402
  IC50: 830 nM

## N#Cc1ccc2[nH]c(-c3ccc4[nH]c(-c5cccc6ccccc56)nc4c3)nc2c1
[1]
  REC: 10
RPMI 8402
  IC50: 650 nM

## Cc1ccccc1-c1nc2cc(-c3nc4cc(C#N)ccc4[nH]3)ccc2[nH]1
[1]
  REC: > 100
RPMI 8402
  IC50: 1200 nM

## Cc1cccc(-c2nc3cc(-c4nc5cc(N6CCN(C)CC6)ccc5[nH]4)ccc3[nH]2)c1
[1]
  REC: 1
RPMI 8402
  IC50: 360 nM

## CN1CCN(c2ccc3[nH]c(-c4ccc5[nH]c(-c6ccccc6)nc5c4)nc3c2)CC1
[1]
  REC: 1
RPMI 8402
  IC50: 490 nM

## CN1CCN(c2ccc3[nH]c(-c4ccc5[nH]c(-c6ccc7ccccc7c6)nc5c4)nc3c2)CC1
[1]
  REC: 10
RPMI 8402
  IC50: 110 nM

## Cc1ccccc1-c1nc2cc(-c3nc4cc(N5CCN(C)CC5)ccc4[nH]3)ccc2[nH]1
[1]
  REC: 10
RPMI 8402
  IC50: 590 nM

## Cc1ccc(-c2nc3cc(-c4nc5cc(C#N)ccc5[nH]4)ccc3[nH]2)cc1
[1]
  REC: 1
RPMI 8402
  IC50: 570 nM

## NC(=O)c1ccc2[nH]c(-c3ccc4[nH]c(-c5ccc6ccccc6c5)nc4c3)nc2c1
[1]
  REC: 100
RPMI 8402
  IC50: 740 nM

## Cc1cccc(-c2nc3cc(-c4nc5cc(C#N)ccc5[nH]4)ccc3[nH]2)c1
[1]
  REC: 100
RPMI 8402
  IC50: 860 nM

## Cc1cccc(-c2nc3cc(-c4nc5cc(C(N)=O)ccc5[nH]4)ccc3[nH]2)c1
[1]
  REC: 100
RPMI 8402
  IC50: 8200 nM

## NC(=O)c1ccc2[nH]c(-c3ccc4[nH]c(-c5cccc6ccccc56)nc4c3)nc2c1
[1]
  REC: 20
RPMI 8402
  IC50: 3700 nM

## Cc1ccccc1-c1nc2cc(-c3nc4cc(C(N)=O)ccc4[nH]3)ccc2[nH]1
[1]
  REC: 100
RPMI 8402
  IC50: 8200 nM

## N#Cc1ccc2[nH]c(-c3ccc4[nH]c(-c5ccccc5)nc4c3)nc2c1
[1]
  REC: > 100
RPMI 8402
  IC50: > 25000 nM
